The structures appear in SMILES notation. Where a name gives a salt, the structure may show the parent alone.

Data set [1] is described as follows: Stability tests of puquitinib in human plasma QC samples. It counts as physicochemical. The settings on record: in words. In short, it runs like this:
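Plasma QC samples (3.00, 250.00, 400.00 ng/mL) were tested three ways: extracted samples at room temperature for about 72 h; three freeze (−80 °C) and thaw (room temperature) cycles within a month, analysed in triplicate; and storage at −80 °C for 1 month. Quantified by HPLC–MS/MS against same-day calibration; accuracy given as RE%.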

In data set [2] the test system is several cancer cell lines, such as lung, breast, ovarian, colon, prostate cancer, leukemia, lymphoma and osteosarcoma. The settings on record: according to the data in vitro; cited from earlier work.
The subject of another data set is xenograft. As to conditions: xenograft mice model; preliminary studies; cited from earlier work.

Consider `c1cnc2ccc(Nc3nc(NC4CC4)c4nc[nH]c4n3)cc2c1` [puquitinib, Puquitinib mesylate], for which the “stability during short-term, freeze and thaw and long-term tests” value in data set [1] is “good stability”. Moreover, in data set [2], the IC50 is 500 to 2000 nM. In the data set on xenograft, the antitumor efficacy result is recorded as “clear antitumor efficacy”.

Source of the values: article PMC6133078 (European Journal of Drug Metabolism and Pharmacokinetics, 2018).
